Assay results from ChEMBL document CHEMBL1240396, “In vitro sensitivities of Plasmodium falciparum to different antimalarial drugs in Uganda” (Antimicrob Agents Chemother, 2010).
pIC50: −log10 of the molar value.

What was measured:
Plasmodium falciparum [1] = assay: Antimicrobial activity against Plasmodium falciparum by ELISA; format: functional, organism-based
Procedure, shortened: (§1)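 Fresh patient isolates, taken before therapy, washed in RPMI 1640, diluted with group O erythrocytes to 0.05% parasitemia, ~2% PCV with 0.5% Albumax II. Added to dried predosed wells with seven duplicate 2-fold dilutions (CQ 15.7–1,002 nM; MDAQ 6.25–400 nM; QN 15.4–985 nM; DHA 0.13–8.5 nM; LM 0.2–12.5 nM; PQ 1.6–100 nM). Incubated 72 h, 37°C, 5% CO2, then freeze-thawed. HRP-2 ELISA (A450) compared against drug-free wells. IC50 from nonlinear regression.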

Plasmodium falciparum [2] = assay: Antimicrobial activity against chloroquine-sensitive Plasmodium falciparum D6 by ELISA; format: functional, organism-based
Procedure, shortened: (§2)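 Reference laboratory lines run as controls. Drug-predosed wells held seven duplicate 2-fold dilutions (CQ 15.7–1,002 nM; MDAQ 6.25–400 nM; QN 15.4–985 nM; DHA 0.13–8.5 nM; LM 0.2–12.5 nM; PQ 1.6–100 nM). Incubated 72 h, 37°C, 5% CO2, freeze-thawed, and HRP-2 measured by ELISA at A450 against drug-free wells. IC50 by nonlinear regression.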

Plasmodium falciparum [3] = assay: Antimicrobial activity against chloroquine-resistant Plasmodium falciparum K1 by ELISA; format: functional, organism-based; procedure, shortened: as §2
Plasmodium falciparum [4] = assay: Antimicrobial activity against Plasmodium falciparum harboring mdr1 N86Y/D1246Y/Y184F mutant gene by ELISA; format: functional, organism-based; procedure, shortened: as §1
Plasmodium falciparum [5] = assay: Antimicrobial activity against chloroquine-resistant Plasmodium falciparum W2 by ELISA
Plasmodium falciparum [6] = assay: Antimicrobial activity against chloroquine-sensitive Plasmodium falciparum HB3 by ELISA

SMILES | pIC50 (Plasmodium falciparum [1]) | pIC50 (Plasmodium falciparum [2]) | pIC50 (Plasmodium falciparum [3]) | pIC50 (Plasmodium falciparum [4]) | pIC50 (Plasmodium falciparum [5]) | pIC50 (Plasmodium falciparum [6])
C=C[C@H]1CN2CC[C@H]1C[C@H]2[C@H](O)c1ccnc2ccc(OC)cc12 [QUININE] | 7.03 | 6.97 | 6.56 | 7.81 | 6.31 | 6.63
C[C@H]1[C@@H](O)O[C@@H]2O[C@@]3(C)CC[C@H]4[C@H](C)CC[C@@H]1[C@@]24OO3 [ARTENIMOL] | 9.26 | 9.10 | 9.31 | – | 9.39 | 9.15
CCCCN(CCCC)CC(O)c1cc(Cl)cc2c1-c1ccc(Cl)cc1/C2=C/c1ccc(Cl)cc1 (stereo not drawn) [LUMEFANTRINE] | 9.29 | 8.74 | 9.51 | 9.72 | 9.35 | 8.85
CCNCc1cc(Nc2ccnc3cc(Cl)ccc23)ccc1O [DESETHYL AMODIAQUINE] | 7.18 | 7.51 | 6.58 | 8.20 | 6.57 | 7.53
Clc1ccc2c(N3CCN(CCCN4CCN(c5ccnc6cc(Cl)ccc56)CC4)CC3)ccnc2c1 [PIPERAQUINE] | 8.21 | 8.20 | 7.90 | 8.80 | – | 7.98
